SENP6 block – blocks the human protease SENP6 | Recombinant SENP6 catalytic domain, aminoluciferin luminescence | inhibition, % at 10 µM | 330,000 compounds, 1.8% hits | AID 2599;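 active = inhibition above about 50% at the single tested dose, limit read from the data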
Target sequence (Q9GZR1 628-1112 limits assumed): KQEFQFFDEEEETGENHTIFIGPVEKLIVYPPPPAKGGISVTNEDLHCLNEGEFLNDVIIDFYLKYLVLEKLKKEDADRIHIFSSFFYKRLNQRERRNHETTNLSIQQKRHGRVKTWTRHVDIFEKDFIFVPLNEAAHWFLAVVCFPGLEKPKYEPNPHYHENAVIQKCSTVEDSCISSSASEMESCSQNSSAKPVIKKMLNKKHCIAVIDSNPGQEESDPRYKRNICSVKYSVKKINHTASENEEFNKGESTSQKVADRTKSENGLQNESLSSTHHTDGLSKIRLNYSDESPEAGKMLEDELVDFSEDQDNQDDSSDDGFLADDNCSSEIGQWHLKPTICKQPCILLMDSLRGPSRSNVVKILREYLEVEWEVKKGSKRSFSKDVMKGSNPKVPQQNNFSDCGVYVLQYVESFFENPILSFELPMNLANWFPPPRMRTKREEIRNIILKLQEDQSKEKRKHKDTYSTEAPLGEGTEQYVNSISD
SENP7 block – SENP7 protease inhibition; recombinant SENP7, Z-RLRGG-aminoluciferin luminescence, 40 min; inhibition, % at 5 µM; 330,000 compounds, 1.5% hits;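 active = inhibition above about 50% at the single test dose, limit read from the data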
UCH37 DUB inh – human UCH37 deubiquitinating enzyme inhibition. inhibition, % (no concentration beside the values). 330,000 compounds, 0.33% hits. purified proteasome/UCH37, Ub-AMC cleavage fluorescence. AID 588478;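 active = mean inhibition over replicate wells above about 20%, limit read from the data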
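Schedule: 30 min plus 25 min, room temperature / Material: human UCH37 within purified proteasomes / Technique: AMC fluorescence intensity at 355/460 nm / Buffer or medium: pH 7.4 Tris-HCl (50 mM) with ovalbumin, ATP-MgCl2, DTT / Controls: wells without proteasome as full block, compound-free enzyme plus substrate as uninhibited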
SENP8 block-1 – SENP8 (human) protease inhibition; Q96LD8; recombinant SENP8, Nedd8 substrate fluorescence; inhibition, % at 20 µM; 360,000 compounds, 0.64% hits; AID 602440; in the data active = inhibition mostly above about 40%, no sharp cut-off; inactive = mostly below about 27%
SENP1 inh – SENP1 (human) catalytic domain inhibition; Q9P0U3; recombinant SENP1 catalytic domain, CyPet-SUMO1-YPet FRET cleavage; inhibition, % at 10 µM; 360,000 compounds, 0.21% hits; AID 624204;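 active = inhibition at least 30% at 10 µM, raw YFP signal under a set limit, fluorescence ratio 0.5 to 1.5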
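Controls: no-enzyme wells low, DMSO-plus-enzyme wells high control. Test system: human recombinant His6-tagged SENP1 catalytic domain enzyme. Reagent: SFCypet-SUMO1-SFYpet FRET protein substrate, 25 nM final. Doses: one dose per compound, 10 µM, 0.5% DMSO. Detection: FRET, CFP and YFP emission. Timing: 50 min reaction at room temperature.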
SENP8 block-2 – SENP8 protease inhibition; purified SENP8, Z-RLRGG-aminoluciferin cleavage, luminescence; inhibition, % at 10 µM; 330,000 compounds, 1.2% hits; in the data active = inhibition above about 50%
SENP8 conf – confirmation of human SENP8 protease inhibitors; shares compounds with SENP8 block-1; 1,400 compounds, 15% hits; purified SENP8, Nedd8-AMC/pro-Nedd8 cleavage fluorescence, 30 min; inhibition, % at 25 µM; AID 624319; in the data active = inhibition mostly above about 39%, no sharp cut-off; inactive = mostly below about 34%
Hits are given with their value; i = inactive; nt = no result shown. A selection: hits, their analogues and other compounds. The true share with any hit is near 2.6%.

SMILES	SENP6 block	SENP7 block	UCH37 DUB inh	SENP8 block-1	SENP1 inh	SENP8 block-2	SENP8 conf
O=C(O)c1cccc(-c2nnn(Cc3ccccc3)n2)c1	i	i	i	i	i	i	nt
COc1ccc(CNC(=S)Nc2cccc(OC)c2)cc1	i	i	i	i	i	i	nt
COCCCN1C(=O)C(=O)/C(=C(/O)c2ccc(S(=O)(=O)N3CCCCC3)cc2)C1c1ccc(O)cc1 (stereo not drawn)	i	i	i	45.4	i	i	i
c1ccc(Nc2cc(Nc3ccccc3)[nH]n2)cc1	i	i	i	55	i	i	i
COc1ccc(C2NC(=O)CS2)cc1OC (stereo not drawn)	i	i	i	i	i	i	nt
COc1ccccc1C(C)Nc1ccc(S(=O)(=O)N2CCN(C)CC2)cc1[N+](=O)[O-] (stereo not drawn)	i	i	i	39.1	i	i	i
COc1ccccc1NC(=S)NN=Cc1ccc(O)cc1	nt	nt	i	nt	nt	nt	nt
COc1cc(O)c2c(=O)cc(-c3ccccc3)oc2c1	i	i	i	53.2	i	i	i
CCC(C)[C@H](NS(=O)(=O)c1ccc(C)cc1)C(=O)N1CCC(C(=O)N2CCC(C(=O)OC)CC2)CC1 (stereo partly drawn)	i	i	i	45.8	i	i	i
Cc1cnc(C(=O)Nc2c(-c3ccccc3)[nH][nH]c2=O)cn1	nt	nt	nt	41.4	i	nt	45.2
Cc1ccc(S(=O)(=O)N[C@@H](CC(C)C)C(=O)N2CCC(C(=O)N[C@@H](Cc3ccccc3)C(=O)O)CC2)cc1	i	i	i	64.6	i	i	i
O=C(COc1ccc(-c2nnco2)cc1)Nc1cc([N+](=O)[O-])ccc1F	i	i	i	i	i	i	nt
Cc1nn(C)c(C(=O)NN=Cc2ccccn2)c1[N+](=O)[O-]	nt	nt	i	nt	nt	nt	nt
O=C1c2cccc3cccc(c23)C(=O)C1(O)O	i	i	i	51.7	i	i	i
O=C(c1ccc(N2CCCC2)c([N+](=O)[O-])c1)N1CCc2ccccc2C1	i	i	i	49.8	i	i	i
COc1cc(C=NNc2cccc(C)c2)ccc1OC(=O)c1ccco1	nt	nt	i	nt	nt	nt	nt
COc1ccc(C(=O)NN=C(C)CC(=O)Nc2ccccn2)cc1OC	nt	nt	i	nt	nt	nt	nt
COc1ccc(C=NNC2=NS(=O)(=O)c3ccccc32)cc1OC(C)=O	nt	nt	i	nt	nt	nt	nt
COc1ccc(-c2ccc(C=NNC(=O)Cc3nnc(N)s3)o2)cc1Cl	nt	nt	i	nt	nt	nt	nt
COc1ccc(Nc2nc(=O)c3cc([N+](=O)[O-])ccc3s2)cc1	nt	nt	i	55.4	i	nt	i
CC(=O)/C(=N/Nc1ccccc1[N+](=O)[O-])N1CCCc2ccccc21	i	i	nt	40.6	i	i	i
COc1cc(OC)cc(C(=O)NC(=S)Nc2ccc(N3CCCC3)cc2)c1	i	i	i	43	i	i	i
O=[N+]([O-])c1cccc(NN=Cc2cccc(O)c2O)c1	nt	nt	i	nt	nt	nt	nt
O=C(c1cc([N+](=O)[O-])cc([N+](=O)[O-])c1)N1CCN(Cc2ccc3c(c2)OCO3)CC1	i	i	i	50	i	i	i
O=C(C(=NNc1ccc(Br)cc1)Sc1nnnn1-c1ccccc1)c1ccccc1	nt	nt	i	nt	nt	nt	nt
SMILES	SENP6 block	SENP7 block	UCH37 DUB inh	SENP8 block-1	SENP1 inh	SENP8 block-2	SENP8 conf
CC1=NN(c2ccccc2C)C(=O)C1	nt	nt	i	51.0	i	nt	i
Cc1ccccc1C(=O)Nc1ccc(-c2nnc(SC(C)C(=O)O)n2C)cc1 (stereo not drawn)	i	i	i	41.0	i	i	i
Cc1oc(N=Cc2cccc3ccccc23)c(C#N)c1C	nt	nt	i	nt	nt	nt	nt
O=[N+]([O-])c1ccc(C=NN2CCOCC2)s1	nt	nt	nt	48	i	nt	50
O=C(NN=Cc1ccc(O)c2ncccc12)c1cccc(Br)c1	nt	nt	i	nt	nt	nt	nt
O=C1c2cc([N+](=O)[O-])cc3cc([N+](=O)[O-])cc(c23)C(=O)N1c1ccccn1	nt	nt	i	42.9	i	nt	i
CCOc1cc(C=NNC(=O)C(=O)NC2CC2)cc(Br)c1O	nt	nt	i	nt	nt	nt	nt
Cc1ccc(Cn2nc(-c3ccccc3)nc2-c2ccccc2)cc1	74.0	68.1	i	43.7	i	59.0	i
CNc1ccc(/C=C/C(=O)c2cccc3ccccc23)cc1[N+](=O)[O-]	i	i	i	47.0	i	i	i
CC1CC(=O)N(c2ccc(NCCc3ccc(O)cc3)c([N+](=O)[O-])c2)C1=O (stereo not drawn)	i	i	i	42	i	i	i
COCCCN1C(=O)C(=O)/C(=C(/O)c2ccc(S(=O)(=O)N3CCCCC3)cc2)C1c1ccc(O)c(OC)c1 (stereo not drawn)	i	i	i	i	i	i	nt
COc1ccc2ccccc2c1C=NO	nt	nt	i	nt	nt	nt	nt
Cn1ccsc1=NS(=O)(=O)c1ccc(Br)cc1	nt	nt	i	nt	nt	nt	nt
Cc1ccc(C(=O)NCc2ccccn2)c(Cl)c1	i	i	i	40.8	i	i	i
Cc1nn(Cc2ccc(Cl)cc2Cl)c(C)c1NC(=O)Cn1nc([N+](=O)[O-])c(Cl)c1C	i	i	i	53.6	i	i	i
C/C(=N\Nc1nc2ccccc2[nH]1)c1ccc([N+](=O)[O-])cc1	i	i	nt	54.3	i	i	i
C(=NN1CCN(Cc2ccccc2)CC1)c1ccc(-c2ccccc2)cc1	nt	nt	i	nt	nt	nt	nt
CCCc1ccc(S(=O)(=O)NN=Cc2ccc3c(c2)OCO3)cc1	nt	nt	i	nt	nt	nt	nt
Cc1[nH]n(C(N)=S)c(=O)c1C(c1ccccc1)C(C#N)C#N (stereo not drawn)	i	i	i	i	i	i	nt
CC(=O)c1cccc(NC(=O)N2CCCC2C(=O)Nc2cccc(C)c2)c1 (stereo not drawn)	i	i	i	42.0	i	i	i
O=C(O)c1cc(-c2ccc(C=NNC(=S)Nc3ccccc3)o2)ccc1Cl	nt	nt	i	nt	nt	nt	nt
COc1ccc(C=NNC(=O)c2ccccc2Cl)cc1COc1c(F)c(F)c(F)c(F)c1F	nt	nt	i	nt	nt	nt	nt
Cc1[nH]n(-c2ccc([N+](=O)[O-])cc2)c(=O)c1C=NCCc1c(C)[nH]c2ccccc12	i	i	i	42.3	i	i	i
CCN(CC)CC(=O)Nc1ccc2c(c1)N(C(=O)CN(CC)CC)c1ccccc1CC2	i	i	i	40	i	i	55
O=C1c2ccccc2C2=Nc3ccccc3SC(c3cccc(F)c3)C12 (stereo not drawn)	i	i	i	i	i	i	nt
CCCOC(=O)c1cccc(NC(=O)C(C)(C)C)c1	i	i	i	42	i	i	i
COC(=O)c1cc(=O)nc(NN=C2c3ccccc3-c3ccccc32)s1	nt	nt	nt	38.3	i	nt	i
O=C(NN=C/C(Cl)=C/c1ccccc1)c1ccncc1	nt	nt	i	nt	nt	nt	nt
O=[N+]([O-])c1ccc(Cl)cc1NCc1cccnc1	i	i	i	51	i	i	i
COc1cccc(/C=C/C(=O)OCC(=O)c2ccc(C)c(C)c2)c1OC	i	i	i	i	i	i	nt

Compound activity as filed in PubChem BioAssay.
